According to ChEMBL document CHEMBL3425427, “Pyrido[4,3-e][1,2,4]triazolo[4,3-a]pyrazines as Selective, Brain Penetrant Phosphodiesterase 2 (PDE2) Inhibitors” (ACS Med Chem Lett, 2015):
Converted amounts (≈) assume the structure as drawn.

Experiments:
[1] = Drug metabolism in human liver microsomes at 1 uM incubated for 15 mins at 37 degC; assay type: ADME; details: read-out: Drug metabolism
Outline: (§1)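 Compound at 1 μM incubated 15 min at 37 °C with human or rat liver microsomes; read-out is percent metabolized.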

[2] = Ratio of drug level in brain to plasma of Sprague-Dawley rat at 10 mg/kg, sc after 1 hr; assay type: ADME, organism-based; parameters: dose 10 mg/kg, route subcutaneous; details: read-out: BPR
Outline: (§2)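 Fed male Sprague-Dawley rats, n = 2 per time point, given 10 mg/kg s.c. in 20% HPβCD at pH 3.5−4. Brain and plasma levels taken 1 h after dosing; brain-to-plasma ratio computed from these.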

[3] = Drug metabolism in rat liver microsomes at 1 uM incubated for 15 mins at 37 degC; assay type: ADME; details: read-out: Drug metabolism; outline: as §1
[4] = Unbound fraction in Sprague-Dawley rat brain homogenates at 10 mg/kg, sc after 5 hrs at 37 degC by rapid equilibrium dialysis; assay type: ADME, organism-based; parameters: dose 10 mg/kg, route subcutaneous; details: brain homogenate
Outline: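 Unbound fraction measured in rat brain homogenate by rapid equilibrium dialysis, 5 h incubation at 37 °C.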

[5] = Drug level in Sprague-Dawley rat brain homogenates at 10 mg/kg, sc after 1 hr; assay type: ADME, organism-based; parameters: dose 10 mg/kg, route subcutaneous; details: read-out: Drug uptake; outline: as §2
[6] = biological target: T1, cAMP and cAMP-inhibited cGMP 3',5'-cyclic phosphodiesterase 10A (Rattus norvegicus, UniProt Q9QYJ6); experiment: Inhibition of 6-His-tagged rat recombinant PDE10A expressed in Sf9 cells using [3H]cAMP incubated for 60 mins by scintillation proximity assay
T1 sequence (Q9QYJ6 whole entry): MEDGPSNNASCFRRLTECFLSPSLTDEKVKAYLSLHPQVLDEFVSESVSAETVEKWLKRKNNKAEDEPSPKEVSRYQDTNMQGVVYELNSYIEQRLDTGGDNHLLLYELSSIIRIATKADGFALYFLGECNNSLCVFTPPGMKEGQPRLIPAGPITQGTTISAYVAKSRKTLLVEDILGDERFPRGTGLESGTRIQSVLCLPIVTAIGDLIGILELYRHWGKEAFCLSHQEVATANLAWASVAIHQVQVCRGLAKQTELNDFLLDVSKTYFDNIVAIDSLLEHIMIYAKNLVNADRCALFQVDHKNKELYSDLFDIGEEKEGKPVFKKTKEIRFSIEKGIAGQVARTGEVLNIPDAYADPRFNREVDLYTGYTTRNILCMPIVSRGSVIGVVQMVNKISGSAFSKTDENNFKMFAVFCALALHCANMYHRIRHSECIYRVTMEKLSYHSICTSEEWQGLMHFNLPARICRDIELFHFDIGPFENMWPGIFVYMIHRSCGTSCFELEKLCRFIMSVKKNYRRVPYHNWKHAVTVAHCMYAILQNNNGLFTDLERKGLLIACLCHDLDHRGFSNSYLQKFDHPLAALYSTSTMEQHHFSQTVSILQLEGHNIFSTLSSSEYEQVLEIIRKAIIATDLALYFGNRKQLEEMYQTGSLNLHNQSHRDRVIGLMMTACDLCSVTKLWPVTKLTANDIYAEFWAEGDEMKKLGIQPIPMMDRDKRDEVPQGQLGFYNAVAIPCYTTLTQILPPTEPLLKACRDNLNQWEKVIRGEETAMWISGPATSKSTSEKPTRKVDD

[7] = biological target: High affinity 3',5'-cyclic-AMP phosphodiesterase 7A (Homo sapiens, UniProt Q13946); experiment: Inhibition of 6-His-tagged human recombinant PDE7A1 expressed in Sf9 cells by scintillation proximity assay
Sequence of High affinity 3',5'-cyclic-AMP phosphodiesterase 7A (Q13946 whole entry): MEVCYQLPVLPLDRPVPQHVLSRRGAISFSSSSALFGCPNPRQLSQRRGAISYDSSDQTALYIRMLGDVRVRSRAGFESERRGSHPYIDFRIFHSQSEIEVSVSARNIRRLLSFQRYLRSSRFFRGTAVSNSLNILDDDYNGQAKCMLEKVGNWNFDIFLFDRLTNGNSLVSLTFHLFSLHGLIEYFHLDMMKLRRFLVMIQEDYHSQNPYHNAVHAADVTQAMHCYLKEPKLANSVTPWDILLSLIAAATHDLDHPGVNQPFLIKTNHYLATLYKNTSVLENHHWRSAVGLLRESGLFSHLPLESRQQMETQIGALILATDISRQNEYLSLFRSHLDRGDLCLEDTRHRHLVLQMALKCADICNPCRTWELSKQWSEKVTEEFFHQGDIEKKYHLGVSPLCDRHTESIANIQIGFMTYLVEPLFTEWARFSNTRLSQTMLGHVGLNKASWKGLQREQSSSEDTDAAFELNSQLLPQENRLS

[8] = Clearance in Sprague-Dawley rat at 2.5 mg/kg, iv; assay type: ADME, organism-based; parameters: dose 2.5 mg/kg, route intravenous; details: in vivo
Outline: (§3)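 Male Sprague-Dawley rats, fed; n = 3 per time point. Dosed 2.5 mg/kg i.v. or 10 mg/kg p.o.; plasma PK parameters derived from both routes.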

[9] = Half life in Sprague-Dawley rat at 10 mg/kg, po; assay type: ADME, organism-based; parameters: dose 10 mg/kg, route oral; details: in vivo; outline: as §3
[10] = biological target: Dual 3',5'-cyclic-AMP and -GMP phosphodiesterase 11A (Homo sapiens, UniProt Q9HCR9); experiment: Inhibition of full length human PDE11A4 expressed in HEK cells by scintillation proximity assay; parameters: species or system HEK293
Sequence of Dual 3',5'-cyclic-AMP and -GMP phosphodiesterase 11A (Q9HCR9 whole entry): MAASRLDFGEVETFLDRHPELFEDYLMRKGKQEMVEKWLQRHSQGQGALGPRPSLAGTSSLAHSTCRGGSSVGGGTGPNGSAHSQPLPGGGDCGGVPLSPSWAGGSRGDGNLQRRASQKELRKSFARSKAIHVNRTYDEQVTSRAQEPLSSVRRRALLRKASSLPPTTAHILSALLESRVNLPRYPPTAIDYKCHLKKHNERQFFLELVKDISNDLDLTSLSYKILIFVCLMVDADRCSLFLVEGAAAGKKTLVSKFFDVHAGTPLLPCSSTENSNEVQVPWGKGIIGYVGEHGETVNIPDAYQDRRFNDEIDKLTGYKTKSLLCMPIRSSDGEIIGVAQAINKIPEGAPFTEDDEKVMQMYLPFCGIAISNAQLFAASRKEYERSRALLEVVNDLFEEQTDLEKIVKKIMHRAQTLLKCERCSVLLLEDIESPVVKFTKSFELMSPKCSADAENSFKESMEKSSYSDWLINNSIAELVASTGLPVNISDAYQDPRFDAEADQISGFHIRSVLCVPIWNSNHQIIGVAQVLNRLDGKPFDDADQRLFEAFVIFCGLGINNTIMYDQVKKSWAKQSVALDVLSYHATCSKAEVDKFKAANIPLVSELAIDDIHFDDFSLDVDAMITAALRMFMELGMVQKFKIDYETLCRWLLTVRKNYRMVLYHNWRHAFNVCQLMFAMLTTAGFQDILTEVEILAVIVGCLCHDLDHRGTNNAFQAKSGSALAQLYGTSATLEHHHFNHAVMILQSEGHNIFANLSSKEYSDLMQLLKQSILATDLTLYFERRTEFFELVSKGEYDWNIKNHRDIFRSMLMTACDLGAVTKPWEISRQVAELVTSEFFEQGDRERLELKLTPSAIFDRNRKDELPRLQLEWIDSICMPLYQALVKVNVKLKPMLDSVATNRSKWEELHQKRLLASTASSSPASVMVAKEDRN

[11] = biological target: T2, CYP1A2 (Homo sapiens, UniProt P05177); experiment: Inhibition of CYP1A2 (unknown origin) at 5 uM; assay type: ADME
T2 sequence (P05177 whole entry): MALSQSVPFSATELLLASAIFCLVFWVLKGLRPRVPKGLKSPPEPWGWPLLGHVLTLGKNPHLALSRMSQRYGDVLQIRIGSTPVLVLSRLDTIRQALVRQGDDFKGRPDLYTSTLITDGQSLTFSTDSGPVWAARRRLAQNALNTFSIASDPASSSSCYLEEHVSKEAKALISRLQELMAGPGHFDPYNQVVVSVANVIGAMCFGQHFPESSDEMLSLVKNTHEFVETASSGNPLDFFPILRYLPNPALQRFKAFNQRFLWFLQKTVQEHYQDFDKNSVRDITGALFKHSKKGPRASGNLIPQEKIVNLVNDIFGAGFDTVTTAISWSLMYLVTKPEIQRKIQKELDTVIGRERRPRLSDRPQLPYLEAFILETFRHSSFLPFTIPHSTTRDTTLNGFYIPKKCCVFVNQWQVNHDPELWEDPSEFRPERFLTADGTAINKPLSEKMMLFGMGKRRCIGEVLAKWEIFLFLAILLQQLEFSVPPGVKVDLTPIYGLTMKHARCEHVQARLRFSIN

[12] = biological target: cGMP-inhibited 3',5'-cyclic phosphodiesterase 3B (Homo sapiens, UniProt Q13370); experiment: Inhibition of human PDE3B by scintillation proximity assay
[13] = biological target: CYP3A4 (Homo sapiens, UniProt P08684); experiment: Inhibition of CYP3A4 (unknown origin) at 5 uM; assay type: ADME
Sequence of CYP3A4 (P08684 whole entry): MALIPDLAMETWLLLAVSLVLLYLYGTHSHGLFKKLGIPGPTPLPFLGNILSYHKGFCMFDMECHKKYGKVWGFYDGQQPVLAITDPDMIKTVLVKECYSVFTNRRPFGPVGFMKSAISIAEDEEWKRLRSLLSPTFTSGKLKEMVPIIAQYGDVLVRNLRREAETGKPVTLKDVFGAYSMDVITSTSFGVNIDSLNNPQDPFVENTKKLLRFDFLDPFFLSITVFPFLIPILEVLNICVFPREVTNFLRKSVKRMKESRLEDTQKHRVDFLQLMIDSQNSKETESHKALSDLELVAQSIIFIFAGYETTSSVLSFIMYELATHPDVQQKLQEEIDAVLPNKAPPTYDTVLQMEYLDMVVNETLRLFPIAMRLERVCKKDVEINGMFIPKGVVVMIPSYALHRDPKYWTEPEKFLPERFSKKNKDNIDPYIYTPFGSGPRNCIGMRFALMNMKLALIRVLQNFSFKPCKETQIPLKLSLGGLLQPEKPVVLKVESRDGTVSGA

[14] = Kinetic solubility in pH 7.4 buffer incubated for 4 hrs; assay type: physicochemical; details: read-out: Kinetic_solubility
[15] = Dissociation constant, pKa of the compound; assay type: physicochemical
[16] = biological target: CYP2C19 (Homo sapiens, UniProt P33261); experiment: Inhibition of CYP2C19 (unknown origin) at 5 uM; assay type: ADME
Sequence of CYP2C19 (P33261 whole entry): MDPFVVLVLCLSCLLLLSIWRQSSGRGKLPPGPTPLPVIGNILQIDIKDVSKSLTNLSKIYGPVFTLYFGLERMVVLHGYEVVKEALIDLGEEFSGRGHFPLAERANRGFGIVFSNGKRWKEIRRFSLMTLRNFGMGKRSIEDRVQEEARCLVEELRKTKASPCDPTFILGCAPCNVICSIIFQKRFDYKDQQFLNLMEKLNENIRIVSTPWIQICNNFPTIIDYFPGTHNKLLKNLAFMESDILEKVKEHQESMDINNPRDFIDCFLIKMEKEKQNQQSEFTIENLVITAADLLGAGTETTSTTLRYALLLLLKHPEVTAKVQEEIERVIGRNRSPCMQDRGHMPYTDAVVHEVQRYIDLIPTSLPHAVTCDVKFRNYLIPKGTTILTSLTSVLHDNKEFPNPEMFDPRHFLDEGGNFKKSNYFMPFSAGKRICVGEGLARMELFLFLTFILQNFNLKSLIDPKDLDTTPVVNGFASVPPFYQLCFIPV

[17] = biological target: CYP2D6 (Homo sapiens, UniProt P10635); experiment: Inhibition of CYP2D6 (unknown origin) at 5 uM; assay type: ADME
Sequence of CYP2D6 (P10635 whole entry): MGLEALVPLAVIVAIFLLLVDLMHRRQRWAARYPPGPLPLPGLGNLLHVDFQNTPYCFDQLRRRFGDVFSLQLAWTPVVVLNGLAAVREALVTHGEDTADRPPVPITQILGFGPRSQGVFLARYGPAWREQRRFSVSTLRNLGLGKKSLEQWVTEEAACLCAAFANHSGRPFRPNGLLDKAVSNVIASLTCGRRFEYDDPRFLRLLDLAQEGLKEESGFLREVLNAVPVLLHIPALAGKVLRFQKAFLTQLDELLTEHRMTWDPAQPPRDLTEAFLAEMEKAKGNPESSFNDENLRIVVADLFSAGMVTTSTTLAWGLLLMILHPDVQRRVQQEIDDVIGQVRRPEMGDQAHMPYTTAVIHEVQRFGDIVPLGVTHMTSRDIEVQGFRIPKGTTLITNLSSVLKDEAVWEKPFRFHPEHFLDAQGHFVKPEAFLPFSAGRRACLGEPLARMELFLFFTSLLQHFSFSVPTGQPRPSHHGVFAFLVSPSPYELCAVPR

[18] = biological target: Dual specificity calcium/calmodulin-dependent 3',5'-cyclic nucleotide phosphodiesterase 1A (Homo sapiens, UniProt P54750); experiment: Inhibition of human PDE1A by scintillation proximity assay
[19] = biological target: cGMP-specific 3',5'-cyclic phosphodiesterase (Homo sapiens, UniProt O76074); experiment: Inhibition of 6-His-tagged human recombinant PDE5A3 expressed in Sf9 cells by scintillation proximity assay
[20] = Solubility in pH 7.4 buffer; assay type: physicochemical
[21] = biological target: Phosphodiesterase 6; experiment: Inhibition of human PDE6AB by scintillation proximity assay; assay type: protein assay
[22] = test system: Salmonella typhimurium; experiment: Genotoxicity in Salmonella typhimurium at 125 ug/ml by AMES-2 test; assay type: toxicity, organism-based; details: salmonella enterica subsp. enterica serovar typhimurium
Outline: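 Colorimetric AMESII bacterial mutagenicity kit, adapted; compound tested at 125 μg/mL.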

[23] = AUC (0 to infinity) in Sprague-Dawley rat at 10 mg/kg, po; assay type: ADME, organism-based; parameters: time infinity, dose 10 mg/kg, route oral; details: plasma
[24] = Tmax in Sprague-Dawley rat at 10 mg/kg, po; assay type: ADME, organism-based; parameters: dose 10 mg/kg, route oral; details: in vivo; outline: as §3
[25] = AUC (0 to infinity) in Sprague-Dawley rat at 2.5 mg/kg, iv; assay type: ADME, organism-based; parameters: dose 2.5 mg/kg, route intravenous, time infinity; details: plasma
[26] = Half life in Sprague-Dawley rat at 2.5 mg/kg, iv; assay type: ADME, organism-based; parameters: dose 2.5 mg/kg, route intravenous; details: in vivo; outline: as §3
[27] = test system: Rattus norvegicus; experiment: In vivo PDE2 occupancy in Wistar rat assessed as inhibition of specific binding of [3H]-4-((1-(5-butoxypyridin-3-yl)-4-methyl-[1,2,4]triazolo[4,3-a]quinoxalin-8-yl)methyl)morpholine radiotracer and pre-treated with 2.5 mg/kg, sc PDE10 inhibitor MP10
[28] = Dissociation constant, pKa of the compound at 25 degC by potentiometric titration method; assay type: physicochemical
[29] = Solubility in pH 3.9 buffer with 20% HPbetaCD; assay type: physicochemical
[30] = Initial plasma concentration in Sprague-Dawley rat at 2.5 mg/kg, iv; assay type: ADME, organism-based; parameters: dose 2.5 mg/kg, route intravenous; outline: as §3
[31] = biological target: CYP2C9 (Homo sapiens, UniProt P11712); experiment: Inhibition of CYP2C9 (unknown origin) at 5 uM; assay type: ADME
Sequence of CYP2C9 (P11712 whole entry): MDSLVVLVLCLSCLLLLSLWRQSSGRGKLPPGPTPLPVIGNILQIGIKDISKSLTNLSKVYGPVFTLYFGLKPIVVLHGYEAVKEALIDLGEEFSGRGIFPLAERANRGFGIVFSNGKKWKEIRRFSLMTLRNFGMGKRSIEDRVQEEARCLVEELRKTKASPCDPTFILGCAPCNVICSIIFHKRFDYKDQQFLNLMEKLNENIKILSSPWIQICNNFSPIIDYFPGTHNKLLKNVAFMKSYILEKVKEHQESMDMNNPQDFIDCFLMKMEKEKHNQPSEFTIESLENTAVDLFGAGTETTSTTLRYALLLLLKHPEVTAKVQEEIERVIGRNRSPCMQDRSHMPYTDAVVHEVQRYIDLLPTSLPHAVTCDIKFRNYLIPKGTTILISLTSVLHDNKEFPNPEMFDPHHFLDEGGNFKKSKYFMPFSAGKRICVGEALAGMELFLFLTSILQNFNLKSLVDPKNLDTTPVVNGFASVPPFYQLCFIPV

[32] = biological target: High affinity cGMP-specific 3',5'-cyclic phosphodiesterase 9A (Homo sapiens, UniProt O76083); experiment: Inhibition of 6-His-tagged human recombinant PDE9A1 expressed in Sf9 cells by scintillation proximity assay
Sequence of High affinity cGMP-specific 3',5'-cyclic phosphodiesterase 9A (O76083 whole entry): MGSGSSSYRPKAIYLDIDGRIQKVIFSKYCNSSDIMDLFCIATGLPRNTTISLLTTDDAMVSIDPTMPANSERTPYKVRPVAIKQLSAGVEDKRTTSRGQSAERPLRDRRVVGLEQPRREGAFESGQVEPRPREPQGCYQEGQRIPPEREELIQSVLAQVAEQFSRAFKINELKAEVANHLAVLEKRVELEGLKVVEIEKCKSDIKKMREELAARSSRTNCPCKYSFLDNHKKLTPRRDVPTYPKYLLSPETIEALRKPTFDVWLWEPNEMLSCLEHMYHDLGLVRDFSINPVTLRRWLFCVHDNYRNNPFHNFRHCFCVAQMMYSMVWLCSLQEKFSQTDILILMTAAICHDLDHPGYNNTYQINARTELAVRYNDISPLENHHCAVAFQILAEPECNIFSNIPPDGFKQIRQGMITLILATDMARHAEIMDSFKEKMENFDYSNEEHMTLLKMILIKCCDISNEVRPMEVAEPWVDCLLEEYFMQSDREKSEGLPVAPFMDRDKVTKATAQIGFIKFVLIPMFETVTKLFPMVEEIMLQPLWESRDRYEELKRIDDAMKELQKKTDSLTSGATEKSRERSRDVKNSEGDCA

[33] = Cmax in Sprague-Dawley rat at 10 mg/kg, po; assay type: ADME, organism-based; parameters: dose 10 mg/kg, route oral; details: in vivo; outline: as §3
[34] = Volume of distribution at steady state in Sprague-Dawley rat at 2.5 mg/kg, iv; assay type: ADME, organism-based; parameters: dose 2.5 mg/kg, route intravenous; details: in vivo, read-out: Vdss; outline: as §3
[35] = biological target: 3',5'-cyclic-AMP phosphodiesterase 4D (Homo sapiens, UniProt Q08499); experiment: Inhibition of 6-His-tagged human recombinant PDE4D3 expressed in Sf9 cells by scintillation proximity assay
Sequence of 3',5'-cyclic-AMP phosphodiesterase 4D (Q08499 whole entry): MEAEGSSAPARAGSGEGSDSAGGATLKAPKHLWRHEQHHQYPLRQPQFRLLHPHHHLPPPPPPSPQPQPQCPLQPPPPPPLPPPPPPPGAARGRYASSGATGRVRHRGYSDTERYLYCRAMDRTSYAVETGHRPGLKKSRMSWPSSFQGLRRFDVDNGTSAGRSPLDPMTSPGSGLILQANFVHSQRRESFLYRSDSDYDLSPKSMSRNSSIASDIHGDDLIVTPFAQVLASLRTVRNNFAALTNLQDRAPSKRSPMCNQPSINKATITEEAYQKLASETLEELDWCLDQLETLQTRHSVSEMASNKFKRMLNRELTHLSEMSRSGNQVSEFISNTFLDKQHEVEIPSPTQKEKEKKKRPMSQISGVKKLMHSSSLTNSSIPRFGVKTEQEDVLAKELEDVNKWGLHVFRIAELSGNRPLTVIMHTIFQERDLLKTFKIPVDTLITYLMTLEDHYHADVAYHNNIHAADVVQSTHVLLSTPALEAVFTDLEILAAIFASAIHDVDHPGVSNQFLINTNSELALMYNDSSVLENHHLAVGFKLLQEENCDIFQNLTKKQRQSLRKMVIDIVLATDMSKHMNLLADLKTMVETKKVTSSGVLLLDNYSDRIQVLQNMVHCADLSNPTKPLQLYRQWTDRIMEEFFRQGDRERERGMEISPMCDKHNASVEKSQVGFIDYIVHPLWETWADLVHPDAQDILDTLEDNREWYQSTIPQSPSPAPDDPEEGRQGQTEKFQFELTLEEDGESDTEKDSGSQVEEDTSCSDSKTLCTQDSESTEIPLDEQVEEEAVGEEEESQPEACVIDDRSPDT

[36] = Oral bioavailability in Sprague-Dawley rat at 10 mg/kg; assay type: ADME, organism-based; details: in vivo; outline: as §3
[37] = Drug formulatability in 20% HPbetaCD at pH >3.5 buffer; assay type: physicochemical; details: 20% HPbetaCD in buffer at pH >3.5; read-out: Activity
[38] = Apparent volume of distribution in Sprague-Dawley rat at 2.5 mg/kg, iv; assay type: ADME, organism-based; parameters: dose 2.5 mg/kg, route intravenous; details: in vivo, read-out: Vz; outline: as §3

CCCCOc1ccc(Cl)c(-c2nnc3c(C)nc4ccncc4n23)c1
metabolised at 0.25 h, 1 µM [1]: 34%
Kp at 1 h [2]: 0.69
metabolised at 0.25 h, 1 µM [3]: 98%
fraction unbound at 5 h [4]: 0.026
concentration at 1 h [5]: 807 ng/g

Cc1nc2ccncc2n2c(-c3cc(OC(F)(F)F)ccc3Cl)nnc12
metabolised at 0.25 h, 1 µM [1]: 3%
IC50 [6]: 8.91 µM
metabolised at 0.25 h, 1 µM [3]: 11%

Cc1nc2ccncc2n2c(-c3cc(N4CCOCC4)ccc3Cl)nnc12
metabolised at 0.25 h, 1 µM [1]: 14%
IC50 [6]: > 10 µM
metabolised at 0.25 h, 1 µM [3]: 53%

COCCOc1ccc(Cl)c(-c2nnc3c(C)nc4ccncc4n23)c1
metabolised at 0.25 h, 1 µM [1]: 5%
IC50 [6]: 9.12 µM
Kp at 1 h [2]: 0.44
metabolised at 0.25 h, 1 µM [3]: 18%
fraction unbound at 5 h [4]: 0.17
concentration at 1 h [5]: 801 ng/g

Cc1nc2ccncc2n2c(-c3ccccc3Cl)nnc12
metabolised at 0.25 h, 1 µM [1]: 7%
IC50 [7]: > 10 µM
clearance [8]: 38.7 mL/min/kg
half-life [9]: 2.36 h
IC50 [10]: 6.92 µM
inhibition at 5 µM [11]: < 50%
Kp at 1 h [2]: 0.65
IC50 [12]: > 10 µM
inhibition at 5 µM [13]: < 50%
solubility kinetic at 4 h [14]: > 1000 µM
pKa [15]: 2.7
inhibition at 5 µM [16]: < 50%
inhibition at 5 µM [17]: < 50%
IC50 [18]: > 10 µM
IC50 [19]: > 10 µM
solubility [20]: > 1000 µM
IC50 [21]: > 10 µM
Activity [22]: Non-toxic
AUC(0-inf) [23]: 4230 ng·h/mL
metabolised at 0.25 h, 1 µM [3]: 13%
Tmax [24]: 1.17 h
AUC(0-inf) [25]: 1040 ng·h/mL
half-life [26]: 0.47 h
ED50 [27]: 21 mg/kg
pKa [28]: 2.7
solubility [29]: 4000 µg/mL (≈ 13.5 mM)
fraction unbound at 5 h [4]: > 0.3
C0 [30]: 3020 ng/mL
inhibition at 5 µM [31]: < 50%
IC50 [32]: > 10 µM
Cmax [33]: 997 ng/mL
Vd [34]: 1.02 L/kg
IC50 [35]: 5.89 µM
concentration at 1 h [5]: 2730 ng/g
bioavailability [36]: 100%
solubility [37]: 4000 µg/mL (≈ 13.5 mM)
Vd [38]: 1.61 L/kg
